# Source: PubChem
# In the library only some 1.4% were active in any assay of this set; here they are far more common.
# ATG4B inhibitor = ATG4B (human) cysteine protease inhibition; Q9Y4P1; ATG4B cleavage of LC3-PLA2, NBD-HPC fluorescence, 1 h; inhibition, % at 8.33 µM; actives 0.51% (n = 340,000); AID 504462; in the data active means inhibition above about 40%
# Fh CTSL1 inh = blocks F. hepatica cathepsin L1 in PFM18AAP counter-screen; recombinant F. hepatica cathepsin L1, Z-Leu-Arg-MCA fluorescence; inhibition, % at 5.96 µM; actives 0.49% (n = 300,000); AID 1906;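 active means inhibition above the mean of all tested compounds plus 3 SD, set per screening campaign, cut at about 17% in these data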;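 further: 0% = plate median of test compound wells and 100% = 1 µM Z-Phe-Ala-diazomethylketone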
# Diaph act CS = diaphorase activation or chemical reduction counter-screen; Diaphorase/resazurin coupled assay, resorufin fluorescence, 16 min; active compounds read high; 1 = vehicle wells, 0 = NADH-free wells; activation factor at 20 µM; actives 0.005% (n = 190,000); AID 1229;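 active means diaphorase activity raised at least twofold by the compound at 20 µM; inactive means activation factor below 2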
#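 Material: bacterial diaphorase enzyme (C. kluyveri); amount: enzyme 0.07 U/mL final; reagent: NADH substrate 0.114 mM plus resazurin dye 0.1 mM, final; doses: single compound dose of 20 µM, 1% DMSO final; timing: 16 min enzyme reaction, ambient temperature; measured by: fluorescence of resorufin, 544 nm excitation, 590 nm emission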
# Diaph inh CS = diaphorase inhibition or chemical oxidation counter-screen. diaphorase resazurin-to-resorufin fluorescence, NADH, 16 min; bacterial (C. kluyveri) enzyme, not human. inhibition, % at 20 µM. actives 0.69% (n = 190,000). AID 1217;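 active means primary screen inhibition at 20 µM above a set limit, cut at about 50% in these data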;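 further: plate controls were DMSO with full reaction for no effect and wells lacking NADH for full effect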
#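 Assay system: diaphorase enzyme from Clostridium kluyveri; Input: enzyme working solution with 0.14 U/mL diaphorase; Timing: 16 min at room temperature; Technique: resorufin fluorescence, excitation 544 nm, emission 590 nm; Benchmarks: positive control minus NADH, DMSO neutral control.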
# HKDC1 inh = HKDC1 (human) hexokinase inhibition; Q2TB90; recombinant HKDC1, G6PDH/diaphorase resazurin coupled fluorescence; inhibition, % at 20 µM; actives 0.16% (n = 340,000); AID 493160;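 active means inhibition above about 35% when tested at 20 µM, limit read from the data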;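 further: plate controls were DMSO wells with enzyme for no effect and DMSO wells lacking enzyme for full effect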
# Target sequence (Q2TB90 whole entry, looked up): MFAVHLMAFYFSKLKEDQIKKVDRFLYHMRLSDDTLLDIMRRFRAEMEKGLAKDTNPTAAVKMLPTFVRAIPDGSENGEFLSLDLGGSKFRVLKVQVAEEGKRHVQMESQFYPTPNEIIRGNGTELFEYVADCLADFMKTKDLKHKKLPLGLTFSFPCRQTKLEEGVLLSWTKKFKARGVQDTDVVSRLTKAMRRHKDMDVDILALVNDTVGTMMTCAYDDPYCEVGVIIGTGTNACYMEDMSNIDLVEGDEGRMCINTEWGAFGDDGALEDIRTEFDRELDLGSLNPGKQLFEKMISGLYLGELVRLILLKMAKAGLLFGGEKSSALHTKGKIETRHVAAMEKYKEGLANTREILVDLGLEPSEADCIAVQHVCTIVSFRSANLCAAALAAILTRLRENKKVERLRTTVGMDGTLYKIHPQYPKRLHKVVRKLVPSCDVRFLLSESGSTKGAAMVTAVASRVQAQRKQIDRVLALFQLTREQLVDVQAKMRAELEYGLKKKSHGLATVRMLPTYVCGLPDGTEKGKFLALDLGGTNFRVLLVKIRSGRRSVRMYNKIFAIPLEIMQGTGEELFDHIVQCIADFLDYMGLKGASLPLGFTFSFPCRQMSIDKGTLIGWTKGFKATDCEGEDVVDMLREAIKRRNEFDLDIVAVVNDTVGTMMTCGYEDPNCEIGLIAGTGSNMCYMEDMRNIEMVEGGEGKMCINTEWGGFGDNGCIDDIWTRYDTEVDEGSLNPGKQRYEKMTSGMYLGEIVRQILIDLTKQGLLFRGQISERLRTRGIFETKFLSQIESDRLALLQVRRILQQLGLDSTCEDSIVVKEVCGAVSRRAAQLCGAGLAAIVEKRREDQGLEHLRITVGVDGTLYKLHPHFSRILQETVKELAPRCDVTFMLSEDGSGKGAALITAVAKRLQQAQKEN
#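 System: Recombinant HKDC1 hexokinase | Amount: HKDC1 at 5 µg/mL | Reagent: Glucose with 1 mM ATP | Doses: Single 20 µM dose | Incubation: Reaction time 90 min, room temperature, protected from light | Signal: Coupled resazurin fluorescence, excitation 525 nm, emission 613 nm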
# HKDC1 act conf = confirmation of human HKDC1 activators; shares compounds with HKDC1 inh; recombinant HKDC1, G6PDH/diaphorase resazurin fluorescence; active compounds read low; inhibition, % at 20 µM; actives 14% (n = 740); AID 504708;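 active means inhibition at or below a set negative limit, negative inhibition meaning the enzyme was activated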
# Active calls of the source: *; . = not tested or not shown.
SMILES,ATG4B inhibitor,Fh CTSL1 inh,Diaph act CS,Diaph inh CS,HKDC1 inh,HKDC1 act conf
O=C1C=C(NCc2ccccc2)c2ccccc2C1=O,40,.,1.1,-15,80*,56
O=C(CCNC(=O)c1ccc([N+](=O)[O-])cc1)NCc1cccs1,0,.,.,.,11,.
O=CNc1ccc2c(c1)Cc1cccc(NC=O)c1-2,-12,.,.,.,-3,.
CC(=O)Nc1ccc(NC2=C/C(=N/S(=O)(=O)c3cccs3)c3ccccc3C2=O)cc1,-2,102*,0.9,8,44*,52
Cc1cccc(NC(=O)/C(C#N)=C/c2cccc([N+](=O)[O-])c2)n1,3,-4,.,.,4,.
O=C(O)C1=C(C(=O)O)C2C=CC1C2,1,.,.,.,-5,.
CSCCC(NC(=O)COc1ccccc1)C(=O)N(C)Cc1ccc(SC)cc1 (stereo not given),-6,.,.,.,-6,.
COC(=O)CCC(=O)OC1(C)C(=O)C2=CN(c3ccc(OC)cc3)C(c3ccc(OC)cc3)=CC2=C(Br)C1=O (stereo not given),3,-6,.,.,35,8
CCOc1ccccc1CNC(=O)C1CCCN(c2nnc(C)c3c(C)n(-c4ccccc4)nc23)C1 (stereo not given),-3,-1,.,.,-1,.
NC(=O)c1sc2nnc(-c3ccccc3)c(-c3ccccc3)c2c1N,28,-4,.,.,6,.
O=C1NN(c2cccc(Br)c2)C(=O)/C1=C/c1ccc(-c2cc([N+](=O)[O-])ccc2O)o1,18,0,.,.,62*,-13
COc1ccc(N(CCCN2C(=O)c3cccc4cccc(c34)C2=O)C(=O)c2cccnc2)cc1,-4,5,0.4,58*,36*,23
CSc1ccccc1OCc1cc(C(=O)N2CCN3CCCC3C2)no1 (stereo not given),-5,8,.,.,-6,.
O=C(NN1CCOCC1)c1ccc(Cl)c([N+](=O)[O-])c1,-3,-1,.,.,36*,-34
Cc1sc2ncnc(SCC(=O)N3c4ccccc4Sc4ccc(Cl)cc43)c2c1C,17,4,0.9,7,-5,.
CNc1oc(C)nc1S(=O)(=O)c1ccccc1,-4,2,0.9,6,-6,.
Cc1ccc(C(=O)c2c(C)oc3c2C(=O)C(=O)c2ccccc2-3)cc1,8,-6,0.4,57*,48*,46
COc1ccc(CN2C(=O)c3cccnc3C2Nc2cc(Cl)ccc2OC)cc1 (stereo not given),-4,-7,0.8,19,52*,.
CN1CCN(C(=O)CCCN2C(=O)/C(=C/c3ccccc3)SC2=S)CC1,2,1,.,.,1,.
CC(=O)n1cc(N(C(=O)CCl)c2ccc([N+](=O)[O-])cc2)c2ccccc21,5,3,.,.,48*,41
COc1cc(CN2CCCC(C(=O)c3ccc4c5c(cccc35)CC4)C2)cc(OC)c1O (stereo not given),2,0,0.5,46,34,26
COc1ccccc1OCCCOc1ccc(/C=C2\SC(=O)NC2=O)cc1OC,-3,6,.,.,6,.
CCC1(c2ccccc2)NC(=O)N(CC(=O)N2CC(=O)Nc3ccccc32)C1=O (stereo not given),-3,.,.,.,-5,.
Cc1cc(C)cc(-n2c(N)c(C(=O)Nc3c(C)n(C)n(-c4ccccc4)c3=O)c3nc4ccccc4nc32)c1,-2,-1,0.9,12,38*,-33
COc1cc(/C=C2\SC(=O)N(c3ccc(Cl)cc3)C2=O)cc([N+](=O)[O-])c1O,6,.,0.2,82*,44*,-27
SMILES,ATG4B inhibitor,Fh CTSL1 inh,Diaph act CS,Diaph inh CS,HKDC1 inh,HKDC1 act conf
Oc1ccc2ccccc2c1C=NC1CCCCC1,11,-4,0.5,52*,35*,-8
CCCCC1CCC(C(=O)N(CCCC)c2c(N)n(CCCC)c(=O)[nH]c2=O)CC1 (stereo not given),-6,1,.,.,-5,.
O=C(CN1CCCc2ccccc21)N/N=C/c1ccc(O)cc1O,2,0,0.8,19,-43,-34
CCn1cc(C(=O)NCc2ccc3c(c2)OCO3)c(=O)c2cc(S(=O)(=O)N3CCOCC3)ccc21,-8,7,0.9,8,0,.
O=C(COC(=O)c1n[nH]c2ccccc12)c1cccc(Br)c1,-2,1,.,.,38*,-30*
O=C1CS/C(=N/N=C/c2c[nH]c3ccccc23)N1,2,7,.,.,-7,.
COc1ccccc1C(=O)NC1CCCCCCC1,-7,0,1,1,1,.
Cc1ccc(C(=O)c2coc3c2C(=O)C(=O)c2ccccc2-3)cc1,-7,-1,0.4,58*,57*,29
COc1ccccc1CNC(=O)C(=O)NCC1CCCN1S(=O)(=O)c1cccs1 (stereo not given),1,0,.,.,-4,.
COc1ccc(CCC(=O)NCC(=O)OCc2ccccc2)cc1,-6,3,.,.,3,.
COc1ccc(Cc2nnc(NC(=O)Nc3ccccc3F)s2)cc1OC,-11,4,.,.,-1,.
COc1ccccc1N1CCN(C(=O)c2cc3ccccc3[nH]2)CC1,-1,18*,.,.,-4,.
CCNC(COC(=O)c1ccc([N+](=O)[O-])cc1)C1CCCCC1 (stereo not given),6,.,.,.,-6,.
O=C(NC(=S)NNC(=O)c1ccccc1O)c1ccco1,-3,4,0.6,37,-44,15
O=C(O)c1cccc(-n2nc(-c3ccc(Cl)c([N+](=O)[O-])c3)c3ccccc3c2=O)c1,-1,4,.,.,-2,.
CN1CCc2c(sc(NC(=O)c3cc4cc([N+](=O)[O-])ccc4s3)c2C(N)=O)C1,.,.,0.9,12,.,.
Cc1cc(C)nc(Nc2n[nH]c(-c3ccc(C(C)(C)C)cc3)n2)n1,-4,4,1.1,-6,-51,-21
CC(C)c1nc2oc3c(=O)[nH]cnc3c2c2c1COC(C)(C)C2,-7,-1,.,.,36*,48
Cc1ccc(C)c(-n2nnnc2Sc2nnnn2-c2ccccc2)c1,-8,-2,.,.,47*,39
COc1cc(OC)c(OC)cc1CCC(C)NCCC(c1ccccc1)c1ccccc1 (stereo not given),8,0,.,.,81*,-24
COc1cc(N=c2ssnc2Cl)cc(OC)c1OC,-6,6,0.8,20,-100,-46*
COc1ccc(CC(=O)N(Cc2ccccc2)c2ccc(C)cc2)cc1S(=O)(=O)N1CCOCC1,-13,3,.,.,33,-30
O=C1C=CC(=O)C(C2=C3C(=O)N(CCc4ccccc4)CC(=O)N3CCC2)=C1,0,2,0.7,27,63*,71
O=C(CC(C(=O)O)c1ccc(Cl)cc1Cl)c1ccc(Cl)cc1 (stereo not given),14,2,.,.,-1,.
O=Cc1cn(CCC(=O)O)nc1-c1cccc(Cl)c1,5,-2,0.9,13,-10,.
